Each structure is given as a SMILES string. Active and inactive are the calls of the source. The calls are words filed in the database; no cut-off is given here.

Consider eight compounds from ChEMBL document CHEMBL4673277, “In silico and in vitro screening for potential anticancer candidates targeting GPR120” (Bioorg Med Chem Lett, 2021).

The test system of assay [1] is SW480. Kind of assay: Anticancer activity against human SW480 cells expressing GPR120 assessed as inhibition of cell viability measured after 24 hrs by alamar blue assay. The class given is functional, cell-based. The note with it: SW480, 24 h. In a few lines:
(§1)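 SW480 seeded 10,000, 5,000 or 2500 cells/well for 24, 48 or 72 h exposure; 9 serial dilutions 100 to 0.39 μM in 0.5% DMSO medium, not replenished during treatment. Read by 6% alamar blue, 3 h, ex 560/em 590 nm. 50% DMSO defined 0%, 0.5% DMSO 100%; IC50 by non-linear regression. 5 replicates, three experiments.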

For assay [2], the system named is SW480. Nature of the assay: Anticancer activity against human SW480 cells expressing GPR120 assessed as inhibition of cell viability measured after 72 hrs by alamar blue assay. It counts as functional, cell-based. In a few lines: as §1
Assay [3] concerns SW480. Nature of the assay: Anticancer activity against human SW480 cells expressing GPR120 assessed as inhibition of cell viability measured after 48 hrs by alamar blue assay. It counts as functional, cell-based. The note with it: SW480, 48 h. An outline of the steps:
as §1

The subject of assay [4] is SW480. Kind of assay: Anticancer activity against human SW480 cells expressing GPR120 assessed as inhibition of cell viability at 100 uM measured after 72 hrs by alamar blue assay relative to control. The class given is functional. In a few lines: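 SW480 in RPMI1640 + 10% FBS, 37 °C, 5% CO2; seeded 2500 cells/well, exposed 72 h to 100, 10, 1 μM in 0.5% DMSO medium. Medium then replaced by 6% alamar blue, 3 h, fluorescence ex 560/em 590 nm. Six replicates, mean ± SE; viability set relative to vehicle (0.5% DMSO) control.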

In assay [5] the test system is SW480. Nature of the assay: Anticancer activity against human SW480 cells transfected with scrambled siRNA assessed as inhibition of cell viability 5 uM measured after 24 hrs by alamar blue assay. The class given is functional, cell-based. In a few lines: (§2)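 SW480 seeded overnight, transfected with 50 nM human GPR120 27mer siRNA duplex or universal scrambled siRNA duplex (siTran 2.0). Harvested 24 h post-transfection, then exposed to 5 μM, 24 h. Viability read by alamar blue (6%, 3 h, ex 560/em 590 nm). Five replicates, mean ± SE; two-way ANOVA with Tukey test.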

In assay [6] the test system is SW480. Kind of assay: Anticancer activity against human SW480 cells transfected with GPR120 siRNA assessed as inhibition of cell viability 5 uM measured after 24 hrs by alamar blue assay. The class given is functional, cell-based. An outline of the steps: as §2

On to `Cn1c(SCC(=O)c2ccc(Cl)cc2)nc2c(c1=O)C1(CCCC1)Cc1ccccc1-2`, for which, in the assay with SW480 [1], the 50% inhibitory concentration (IC50) is 22.9 µM.

As to `O=C(CSc1nc2c(c(=O)n1C1CCCC1)C1(CCCC1)Cc1ccccc1-2)c1ccc(Cl)cc1`, the IC50 in the assay with SW480 [1] was 24.3 µM.

`Cc1ccc(-n2c(SCC(=O)c3ccc(Br)cc3)nc3c(c2=O)C2(CCCC2)Cc2ccccc2-3)cc1`: the IC50 in the assay with SW480 [1] came out at 25.5 µM.

Consider `Cc1ccc(-n2c(SCC(=O)c3ccccc3)nc3c(c2=O)C2(CCCC2)Cc2ccccc2-3)cc1`, for which the outcome in the assay with SW480 [2] was Active. In addition, the IC50 was 50 µM in the assay with SW480 [3] and 23.2 µM in the assay with SW480 [1]. The inhibition at 100 µM in the assay with SW480 [4] is above 90%.

Turning to `COc1ccc(-n2c(SCC(=O)c3ccc(Cl)cc3)nc3c(c2=O)C2(CCCC2)Cc2ccccc2-3)cc1`, the outcome in the assay on SW480 [5] and in the assay with SW480 [6] was Active. In addition, the IC50 in the assay on SW480 [1] amounted to 6.79 µM.

On to `O=C(CSc1nc2c(c(=O)n1-c1ccccc1)C1(CCCC1)Cc1ccccc1-2)c1ccc(Cl)cc1`, for which, in the assay on SW480 [5], the result was Active. The result in the assay on SW480 [6] was inactive. In addition, the IC50 in the assay on SW480 [1] stood at 5.89 µM.

Turning to `O=C1c2cc(S(=O)(=O)Nc3cccc4ccccc34)ccc2-c2ccc(S(=O)(=O)Nc3cccc4ccccc34)cc21`, in the assay with SW480 [2], the outcome was Active. The figures for the IC50 in the assay on SW480 [3] and in the assay on SW480 [1] were 50 µM and 26.6 µM, respectively. The inhibition at 100 µM with SW480 [4] was above 90%.

For the compound `O=C(CSc1nc2c(c(=O)n1CCc1ccccc1)C1(CCCC1)Cc1ccccc1-2)c1ccc(Cl)cc1`, the half-inhibitory concentration (IC50) in the assay on SW480 [1] turned out to be 68.9 µM.
